ChEMBL document CHEMBL1142414, “Comprehensive mechanistic analysis of hits from high-throughput and docking screens against beta-lactamase” (J Med Chem, 2008)

Assays:
[1] = Inhibition of chymotrypsin
Outline: (§1)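 Chymotrypsin (28 nM) preincubated 5 min with inhibitor, then reaction started with 200 µM N-succinyl-Ala-Ala-Pro-Phe p-nitroanilide. In the no-preincubation variant, inhibitor and substrate were mixed first and enzyme was added to start. Progress read at 410 nm.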

[2] = Inhibition of beta-lactamase AmpC
Outline: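 Cuvette assay with 1 nM AmpC β-lactamase and 200 µM nitrocefin, Triton X-100 at either 0.00002 or 0.1%. Compound and enzyme preincubated 5 min, then substrate added to start the reaction.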

[3] = Inhibition of beta-lactamase AmpC in presence of 0.1% Triton X-100
Outline: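 Cuvette assay with 1 nM AmpC β-lactamase and 200 µM nitrocefin, Triton X-100 at either 0.00002 or 0.1%. Compound and enzyme preincubated 5 min, then substrate added to start the reaction. Nitrocefin hydrolysis read at 482 nm by UV–visible spectrophotometry at room temperature.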

Cruzipain [4] = target: T1, Cruzipain (Trypanosoma cruzi, UniProt P25779); experiment: Inhibition of cruzain
[5] = Inhibition of malate dehydrogenase
Outline: (§2)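 Malate dehydrogenase (2 nM) incubated 5 min with inhibitor, then reaction started with 200 µM oxaloacetic acid plus 200 µM NADH. In the no-preincubation variant, inhibitor, oxaloacetate and NADH were mixed first and enzyme was added last. NADH consumption followed at 340 nm.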

Cruzipain [6] = target: T1, Cruzipain; experiment: Inhibition of cruzain in presence of 0.01% Triton X-100
Outline: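 Recombinant cruzain (10 nM) in 0.1 M sodium acetate pH 5.5 with 5 mM DTT and 0.01% Triton X-100, substrate 2.5 µM Z-Phe-Arg-AMC. Cleavage read fluorimetrically in 96-well format, excitation 355 nm, emission 460 nm.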

[7] = Inhibition of malate dehydrogenase in presence of 0.1% Triton X-100; outline: as §2
[8] = Inhibition of chymotrypsin in presence of 0.1% Triton X-100; outline: as §1

T1 sequence (P25779 whole entry): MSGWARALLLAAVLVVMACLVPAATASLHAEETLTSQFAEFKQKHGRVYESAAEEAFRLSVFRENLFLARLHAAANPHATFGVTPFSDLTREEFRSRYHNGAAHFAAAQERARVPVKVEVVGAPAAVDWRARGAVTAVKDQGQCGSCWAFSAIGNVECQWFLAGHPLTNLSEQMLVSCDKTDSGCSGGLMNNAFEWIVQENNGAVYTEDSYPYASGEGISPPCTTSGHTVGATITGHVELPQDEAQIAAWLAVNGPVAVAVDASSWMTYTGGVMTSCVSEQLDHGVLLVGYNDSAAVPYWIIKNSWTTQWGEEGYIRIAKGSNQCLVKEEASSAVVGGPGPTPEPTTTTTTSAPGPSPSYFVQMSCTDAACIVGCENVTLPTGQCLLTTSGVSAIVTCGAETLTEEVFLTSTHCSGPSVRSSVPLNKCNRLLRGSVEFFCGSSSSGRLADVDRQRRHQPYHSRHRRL

IC50 [1]	IC50 [2]	Ki [2]	IC50 [3]	IC50 (Cruzipain [4])	IC50 [5]	IC50 (Cruzipain [6])	IC50 [7]	IC50 [8]	Compound
> 600 µM	> 600 µM								CN(C)C/C=C(\c1ccc(Br)cc1)c1cccnc1
		830 µM							O=C(O)C(Cc1ccccc1)N1C(=O)c2ccccc2C1=O (racemic)
> 600 µM	> 600 µM								COc1ccc(-c2cc(C(=O)NCc3ccccc3)no2)cc1OC
> 600 µM	> 600 µM								COc1cccc(-c2nccc(-n3ccnc3)n2)c1
		210 µM							O=C(O)c1ccc2c(c1)C(=O)N(C(Cc1ccccc1)C(=O)O)C2=O (racemic)
> 600 µM	> 600 µM		> 600 µM	73 µM		170 µM		> 600 µM	O=C(CC1(O)C(=O)Nc2cc(Cl)cc(Cl)c21)c1ccccc1O (stereo not drawn)
		41 µM							O=C(O)c1ccc2c(c1)C(=O)N([C@H](Cc1cccc3ccccc13)c1nnn[nH]1)C2=O
< 1 µM	22 µM		> 600 µM	< 1 µM	5 µM	120 µM	106 µM	> 600 µM	CCOC(=O)C1=C(c2ccccc2)NC(SCC(=O)Nc2ccc(C)cc2)=C(C#N)C1c1ccco1 (stereo not drawn)
		17 µM							O=C(O)c1ccc2c(c1)C(=O)N([C@H](Cc1c[nH]c3ccccc13)C(=O)O)C2=O
		360 µM							O=C(O)c1ccc2c(c1)C(=O)N(CCc1ccc(O)cc1)C2=O
	> 600 µM								COc1cc2c(=O)n(Cc3ccco3)c(=O)n(CC(=O)c3cccc(Br)c3)c2cc1OC
37 µM	55 µM		43 µM	70 µM		90 µM		37 µM	O=C(Oc1cccnc1)c1cc2ccccc2oc1=O
< 1 µM	20 µM		38 µM	106 µM	65 µM	< 600 µM	> 600 µM	< 1 µM	Cc1occc1C(=O)n1nnc2ccccc21
70 µM	25 µM		20 µM	120 µM	> 600 µM	106 µM		70 µM	COc1cccc2cc(C(=O)n3ccc(C)n3)c(=O)oc12
	43 µM		58 µM	< 600 µM		< 600 µM			CCOC(=O)/C(C(C)=O)=C1\OC(=O)c2ccccc21
220 µM	> 600 µM				> 600 µM			345 µM	O=C(NCCc1ccccc1)C1CCCN(S(=O)(=O)c2cccc3nsnc23)C1 (stereo not drawn)
7 µM	< 600 µM		< 600 µM					27 µM	O=C(Nc1nc2n(n1)C(c1ccccc1)C=C(c1ccccc1)N2)c1ccco1 (stereo not drawn)
> 600 µM	> 600 µM								N#Cc1cccc(-c2nc(NCc3cccnc3)c3ccccc3n2)c1
		158 µM							O=C(O)c1ccc2c(c1)C(=O)N([C@@H](Cc1ccc(O)cc1)C(=O)O)C2=O
	> 600 µM								CCOc1ccccc1CNC(=O)c1cc2occc2n1C
		14 µM							O=C(O)c1ccc2c(c1)C(=O)N([C@H](Cc1ccc3ccccc3c1)C(=O)O)C2=O
570 µM	95 µM		> 600 µM	< 1 µM	15 µM	> 600 µM	> 600 µM	> 600 µM	Cc1ccc(C)n1C(Cc1ccccc1)C(=O)O (stereo not drawn)

The next lines start with the compound.

Compound	IC50 [1]	IC50 [2]	Ki [2]	IC50 [3]	IC50 (Cruzipain [4])	IC50 [5]	IC50 (Cruzipain [6])	IC50 [7]	IC50 [8]
CC(C)(C)OC(=O)NCc1nnc(S(=O)(=O)Cc2ccc(Cl)cc2Cl)o1	< 1 µM	< 1 µM		< 1 µM	95 µM	> 600 µM	410 µM	> 600 µM	< 1 µM
c1cc2c3c(c1)c1c(n3CCNC2)CCCC1	> 600 µM	> 600 µM							
CCCC12CN(C(=O)c3ccc(OC)cc3)CC(C)(CN(C(=O)c3ccc(OC)cc3)C1)C2=O	< 1 µM	15 µM		95 µM	> 600 µM	> 600 µM	> 600 µM		> 600 µM
N[C@@H](Cc1cc(-c2ccc(Cl)cc2Cl)cc(CP(=O)(O)O)c1O)C(=O)O	270 µM	160 µM		220 µM	77 µM	> 600 µM	158 µM		400 µM
CC(C)[C@H](NC(=O)OC(C)(C)C)c1nnc(S(=O)(=O)Cc2c(F)cccc2Cl)o1 (stereo in doubt; 1)	< 1 µM	< 1 µM		< 1 µM	< 1 µM	> 600 µM	< 1 µM	> 600 µM	< 1 µM
CC1=C/C(=C\c2ccc3c(c2)OCO3)C(=O)S1	> 600 µM	> 600 µM							
CC(C)CC(C(=O)O)N1C(=O)c2ccc(C(=O)O)cc2C1=O (racemic)			1200 µM						
CS(=O)(=O)N1CCC(C(=O)N2CCC(Cc3ccccc3)CC2)CC1	> 600 µM	> 600 µM		> 600 µM					> 600 µM
CCOC(=O)SC1=N/C(=C/c2ccc(N(C)C)cc2)C(=O)S1	< 1 µM	60 µM		> 600 µM	< 1 µM	200 µM	73 µM	> 600 µM	8 µM
CC(C)C[C@H](N)c1nnc(S(=O)(=O)Cc2ccc(F)cc2)o1	270 µM	600 µM		600 µM		> 600 µM			170 µM
CC(C)[C@H](NC(=O)OC(C)(C)C)c1nnc(S(=O)(=O)Cc2c(F)cccc2Cl)o1 (stereo in doubt)					< 1 µM		< 1 µM		
CSCCC(C(=O)O)N1C(=O)c2ccc(C(=O)O)cc2C1=O (racemic)			1300 µM						
COc1cccc(-c2ccc3ncnc(NCc4ccc(OC)cc4OC)c3c2)c1	> 600 µM	> 600 µM							
O=C(O)CN1C(=O)c2ccc(C(=O)O)cc2C1=O			6900 µM						
C[C@H]1[C@H]2C=C[C@@H]1[C@@H](C(=O)O)[C@@H]2c1c2ccc(=O)c(O)c-2oc2c(O)c(O)ccc12	67 µM	70 µM		> 600 µM	95 µM	18 µM	45 µM	45 µM	> 600 µM
O=C(O)c1ccc2c(c1)C(=O)N(C(Cc1ccc(O)cc1)C(=O)O)C2=O (racemic)	> 10000 µM		140 µM	210 µM	> 10000 µM		> 10000 µM		
S=C(S)OC1CC2CC1C1CCCC21 (stereo not drawn)	270 µM	270 µM		> 600 µM	15 µM	> 600 µM	> 600 µM		> 600 µM
CC(C)(C)OC(=O)NCCc1nnc(S(=O)(=O)Cc2ccc(Cl)cc2Cl)o1	< 1 µM	< 1 µM		< 1 µM	95 µM	> 600 µM	470 µM		< 1 µM
O=C(O)C1=CC(=C(c2ccc(O)c(C(=O)O)c2)c2ccc(O)c(C(=O)O)c2)C=CC1=O [AURINTRICARBOXYLIC ACID]	184 µM	120 µM		> 600 µM	53 µM	5 µM	28 µM	30 µM	> 600 µM
O=c1oc2c(O)c(O)cc3c(=O)oc4c(O)c(O)cc1c4c23 [ELLAGIC ACID]	470 µM	146 µM		> 600 µM	64 µM	55 µM	220 µM	106 µM	< 600 µM
